Test [1] is described as follows: Growth inhibition of human PLC5 cells after 24 hrs by MTT assay. In kind it is functional, cell-based. The conditions noted are these: PLC5, 24 h. An outline of the steps: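 PLC5 cells were grown in DMEM with 10% FBS, penicillin, streptomycin and amphotericin B at 37 °C in 5% CO2. Cells were seeded in 96-well plates for 24 h, then exposed to agents in DMSO (0.1% final) in DMEM for 24 h; range 0.1–15 µM. MTT at 0.5 mg/mL was added for 2 h and absorbance read at 570 nm. Six replicates; IC50 derived.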
(Tetrazolium assays rely on reduction of a dye to a coloured formazan, in cell work by metabolically active cells.)

For test [2], the target named is Tyrosine-protein phosphatase non-receptor type 6 (Homo sapiens) (UniProt P29350). In words: Induction of SHP1 activation in IL-6-stimulated human PLC5 cells assessed as reduction of p-STAT3 at 10 uM after 24 hrs by ELISA. In kind it is cell-based. An outline of the steps:
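PLC5 cells were pre-stimulated with IL-6 at 25 ng/mL for 30 min, then treated with 10 µM compound for 24 h. Phospho-STAT3 was measured by ELISA against a DMSO control. Mean ± SD, N = 3.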
(In general: ELISA stands for enzyme-linked immunosorbent assay.)

For test [3] the target is unchanged. Kind of test: Induction of SHP1 activation in human PLC5 cells assessed as effect on SOCS-1 level at 5 to 10 uM after 24 hrs by Western blot method. In kind it is cell-based. An outline of the steps:
(§1)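 PLC5 cells were treated at 5 and 10 µM for 24 h in serum-free medium. Lysates were immunoblotted for p-STAT3 (Tyr705), STAT3, Mcl-1, cyclin D1, survivin, SOCS-1, SOCS-3 and PARP.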
For orientation: In western blotting, separated proteins are transferred to a membrane and probed.

The target is the same in test [4]. In words: Induction of SHP1 activation in human PLC5 cells assessed as effect on SOCS-3 level at 5 to 10 uM after 24 hrs by Western blot method. The format is cell-based. The method, boiled down:
as §1

The target is the same in test [5]. Kind of test: Induction of SHP1 activation in human PLC5 cells assessed as repression of CCND1 expression at 5 to 10 uM after 24 hrs by Western blot method. In kind it is cell-based. An outline of the steps: as §1
Test [6] shares this target. In words: Induction of SHP1 activation in human PLC5 cells assessed as reduction of p-STAT3 at 5 to 10 uM after 24 hrs by Western blot method. In kind it is cell-based. An outline of the steps: as §1
For test [7] the target is unchanged. Kind of test: Induction of SHP1 activation in human PLC5 cells assessed as repression of Mcl-1 expression at 5 to 10 uM after 24 hrs by Western blot method. In kind it is cell-based. The method, boiled down: as §1
Test [8] shares this target. In words: Induction of SHP1 activation in human PLC5 cells assessed as repression of survivin expression at 5 to 10 uM after 24 hrs by Western blot method. In kind it is cell-based. An outline of the steps:
as §1

Test [9] has the same target. In words: Induction of SHP1 activation in human PLC5 cell lysate at 10 uM after 24 hrs. In kind it is cell-based. An outline of the steps:
(§2)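 PLC5 cells were treated with compound for 24 h. SHP-1 was immunoprecipitated from lysates and its phosphatase activity measured with the EnzChek tyrosine phosphatase kit. Mean ± SD, N = 3.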

For test [10] the target is unchanged. In words: Induction of SHP1 activation in human PLC5 cells at 1 to 15 uM after 24 hrs. The format is cell-based. An outline of the steps: as §2
Test [11] shares this target. In words: Induction of SHP1 activation in human PLC5 cell lysate after 24 hrs. In kind it is cell-based. The method, boiled down:
as §2

The target is the same in test [12]. Kind of test: Induction of SHP1 activation in human PLC5 cells assessed as PARP cleavage at 5 to 10 uM after 24 hrs by Western blot method. The format is cell-based. The method, boiled down: as §1
Test [13] has as its system Mus musculus. Kind of test: Inhibition of STAT3 phosphorylation in tumor of athymic NCr mouse xenografted with PLC5 cells at 10 mg/kg, po once daily for 3 weeks by Western blot method. The format is functional, organism-based. More on the design: dose 10 mg/kg. An outline of the steps:
(§3)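 Tumors came from PLC5 xenografts in nude mice dosed at 10 mg/kg/day p.o. for three weeks, with vehicle Cremophor EL/ethanol (50:50). Tumor extracts were assayed for p-STAT3 by western blot and for SHP-1 phosphatase activity.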

In test [14] the test system is Mus musculus. Kind of test: Induction of SHP1 activity in tumor of athymic NCr mouse xenografted with PLC5 cells at 10 mg/kg, po once daily for 3 weeks. More on the design: dose 10 mg/kg. In kind it is functional, organism-based. An outline of the steps: as §3
The subject of a further test is PLC5. In words: Antitumor activity against PLC5 cells xenografted in athymic NCr mouse assessed as tumor growth inhibition at 10 mg/kg, po once daily for 3 weeks. The format is functional, organism-based. More on the design: dose 10 mg/kg. An outline of the steps:
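Male NCr athymic nude mice, 5–7 weeks old, bearing PLC5 tumors. Dosing began when tumors reached 100 mm3: 10 mg/kg p.o. once daily for three weeks. Vehicle was Cremophor EL/95% ethanol (50:50), given to controls. Read-out was tumor growth.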

Test [15] in a line: Ratio of SC-1 IC50 to compound IC50 for human PLC5 cells. In kind it is functional.

SMILES strings stand for the structures. Calls of active or inactive are those of the source. No cut-off for these calls is given here.

Chain of Tyrosine-protein phosphatase non-receptor type 6 (Homo sapiens) (P29350 whole entry): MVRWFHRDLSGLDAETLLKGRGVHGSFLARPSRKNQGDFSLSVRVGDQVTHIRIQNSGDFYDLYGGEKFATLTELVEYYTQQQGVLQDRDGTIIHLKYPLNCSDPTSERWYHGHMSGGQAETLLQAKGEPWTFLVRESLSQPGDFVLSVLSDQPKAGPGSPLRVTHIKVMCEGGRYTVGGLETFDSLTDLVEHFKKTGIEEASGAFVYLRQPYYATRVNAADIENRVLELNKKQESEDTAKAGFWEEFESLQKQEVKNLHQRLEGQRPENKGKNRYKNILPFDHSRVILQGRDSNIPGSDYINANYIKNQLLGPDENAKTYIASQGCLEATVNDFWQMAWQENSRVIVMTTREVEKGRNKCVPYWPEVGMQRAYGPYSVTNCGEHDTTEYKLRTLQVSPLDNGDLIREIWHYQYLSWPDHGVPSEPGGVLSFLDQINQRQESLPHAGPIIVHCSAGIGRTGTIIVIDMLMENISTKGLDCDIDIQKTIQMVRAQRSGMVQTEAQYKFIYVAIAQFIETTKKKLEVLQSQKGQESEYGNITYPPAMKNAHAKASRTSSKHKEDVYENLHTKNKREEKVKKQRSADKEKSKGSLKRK

As usually defined, the IC50 is the concentration that gives 50% inhibition. `N#Cc1ccc(Oc2cccc(NC(=O)c3ccccc3)c2)cc1` yielded an IC50 in [1] of over 15 µM. Also, in test [2], the result was inactive.
In turn, `N#Cc1ccc(Oc2cccc(NC(=O)Nc3cccc(F)c3)c2)cc1` gave an IC50 in [1] of 3.3 µM. Moreover, the outcome in test [2] was Active.
As for `CNC(=O)c1cc(Oc2cccc(NCc3cccc(OC(F)(F)F)c3)c2)ccn1`, the result in test [3], in test [4], in [5], in [6], in test [7] and in [2] was inactive. The outcome in [8] and in test [9] was inactive. This compound returned an IC50 in [1] of over 15 µM.
In the case of `CNC(=O)c1cc(Oc2ccc(NC(=O)Nc3ccc(Cl)c(C(F)(F)F)c3)cc2)ccn1`, the result in test [10] was Active.
In test [1], `COc1ccc(CNC(=O)NCc2ccc(Oc3ccc(C#N)cc3)cc2)cc1OC` returned an IC50 of 10.5 µM. Besides, in [2], the result was Active.
For `O=c1[nH]c2ccc(Oc3cccc(NS(=O)(=O)c4cccc(C(F)(F)F)c4)c3)cc2[nH]1`, in that order: 11.5 µM and “Active”.
On the same counts, the results for `N#Cc1ccc(Oc2ccc(CNC(=O)NCc3cccc(OC(F)(F)F)c3)cc2)cc1` are over 15 µM and “inactive”.
For `CNC(=O)c1cc(Oc2cccc(NC(=O)c3ccccc3)c2)ccn1`, in that order: over 15 µM and “inactive”.
`Nc1cc(Oc2cccc(NS(=O)(=O)c3cccc(C(F)(F)F)c3)c2)ccc1[N+](=O)[O-]` returned a 50% inhibitory concentration (IC50) in test [1] of 3.9 µM. Also, the result in [2] was Active.
For `Cc1ccc(NC(=O)Nc2ccc(Cl)c(C(F)(F)F)c2)cc1Oc1ccc(C#N)cc1`, in that order: 4.5 µM and “Active”.
As for `N#Cc1ccc(Oc2cccc(NC(=O)Nc3ccc(Cl)c(C(F)(F)F)c3)c2)cc1` [SC-43], the outcome in test [3] and in test [4] was inactive. This compound returned an IC50 in test [1] of 0.5 µM. Moreover, the result in [5], in test [12], in [6], in test [7], in test [2] and in [8] was Active. The result in test [9] was Active. Further, the Activity entry in test [11] is “Dose-dependent effect”.
In turn, `CNC(=O)c1cc(Oc2cccc(NS(=O)(=O)c3cccc(C(F)(F)F)c3)c2)ccn1` showed an IC50 in [1] of 8.4 µM. Moreover, the outcome in test [2] was Active.
On the same counts, the results for `N#Cc1ccc(Oc2cccc(NS(=O)(=O)c3cccc(C(F)(F)F)c3)c2)cc1` are 2.2 µM and “Active”.
On the same counts, the results for `CNC(=O)c1cc(Oc2cccc(NS(=O)(=O)c3ccccc3)c2)ccn1` are over 15 µM and “inactive”.
In the case of `Nc1ccc(Oc2cccc(NCc3cccc(OC(F)(F)F)c3)c2)cc1N`, the 50% inhibitory concentration (IC50) in [1] was over 15 µM. The result in test [2] was inactive.
For `C[C@@H](NC(=O)Nc1ccc(Oc2ccc(C#N)cc2)cc1)c1cccc2ccccc12`, in that order: over 15 µM and “inactive”.
For `Nc1cc(Oc2cccc(NC(=O)Nc3ccc(Cl)c(C(F)(F)F)c3)c2)ccc1[N+](=O)[O-]`, in that order: 1.2 µM and “Active”.
As for `N#Cc1ccc(Oc2cccc(NCc3cccc(OC(F)(F)F)c3)c2)cc1`, in [1], the IC50 is over 15 µM. Further, the result in [2] was inactive.
On the same counts, the results for `COc1ccc(CNC(=O)Nc2ccc(Oc3ccc(C#N)cc3)cc2)cc1OC` are 12.3 µM and “Active”.
For `CNC(=O)c1cc(Oc2cccc(NC(=O)Nc3cccc(F)c3)c2)ccn1`, in that order: over 15 µM and “inactive”.
In the case of `N#Cc1ccc(Oc2ccc(CNC(=O)Nc3ccc(Cl)c(C(F)(F)F)c3)cc2)cc1`, the inhibition result in the test with Mus musculus [13] is “Active”. Moreover, the IC50 in test [1] was 2.1 µM. In addition, the result (with Mus musculus [14]; in test [2]; in test [9]) was Active. The TGI result in the test on PLC5 was “Active”. Also, the “Ratio IC50” value in test [15] turned out to be 4.
The compound `N#Cc1ccc(Oc2cccc(NS(=O)(=O)c3ccccc3)c2)cc1` returned an IC50 in test [1] of over 15 µM. Further, the outcome in [2] was inactive.
On the same counts, the results for `Nc1cc(Oc2cccc(NCc3cccc(OC(F)(F)F)c3)c2)ccc1[N+](=O)[O-]` are 8.3 µM and “Active”.
For `Nc1ccc(Oc2cccc(NS(=O)(=O)c3cccc(C(F)(F)F)c3)c2)cc1N`, in that order: over 15 µM and “inactive”.
The compound `O=c1[nH]c2ccc(Oc3cccc(NCc4cccc(OC(F)(F)F)c4)c3)cc2[nH]1` registered a concentration for half-maximal inhibition (IC50) in [1] of 10.2 µM. In addition, the result in test [2] was Active.

Source of the values: ChEMBL document CHEMBL2062387, “Blockade of STAT3 activation by sorafenib derivatives through enhancing SHP-1 phosphatase activity” (Eur J Med Chem, 2012).
